Consider 1 compound from ChEMBL document CHEMBL2163220 (J Med Chem, 2012).

Calls of active or inactive are those of the source. The rule behind the calls is not given here.

Common to all, as to type: functional, cell-based
Experiment [1] concerns PC-3. In words: Effect on in Maspin expression in human PC3 cells deficient in wild type androgen receptor at 5 uM by luciferase reporter gene assay. The procedure, abridged: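 PC-3 cells were transfected with maspin-luc, with or without cotransfected AR. Cells were exposed to DMSO vehicle or compound at 2.5 and 5 μM. Luciferase activity was measured in triplicate.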
On the technique in general: A reporter such as luciferase makes a cellular process visible.

Experiment [2] has as its system PC-3. Nature of the experiment: Agonist activity at androgen receptor T887A mutant expressed in human PC3 cells assessed as stimulation of receptor transactivation at 0.1 to 1 uM by luciferase reporter gene assay. The procedure, abridged:
(§1)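 Full-length wild-type or mutant AR plasmid transiently transfected into PC-3 cells with MMTV-luc and Renilla luciferase reporters. Cells treated with DMSO vehicle or compound at 0.1 and 1 μM, alone or with 0.1 nM DHT. Luciferase read as relative luciferase units. Run in triplicate.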

The subject of experiment [3] is T1, Androgen receptor (Homo sapiens), P10275 [W742C].
T1 sequence (whole entry): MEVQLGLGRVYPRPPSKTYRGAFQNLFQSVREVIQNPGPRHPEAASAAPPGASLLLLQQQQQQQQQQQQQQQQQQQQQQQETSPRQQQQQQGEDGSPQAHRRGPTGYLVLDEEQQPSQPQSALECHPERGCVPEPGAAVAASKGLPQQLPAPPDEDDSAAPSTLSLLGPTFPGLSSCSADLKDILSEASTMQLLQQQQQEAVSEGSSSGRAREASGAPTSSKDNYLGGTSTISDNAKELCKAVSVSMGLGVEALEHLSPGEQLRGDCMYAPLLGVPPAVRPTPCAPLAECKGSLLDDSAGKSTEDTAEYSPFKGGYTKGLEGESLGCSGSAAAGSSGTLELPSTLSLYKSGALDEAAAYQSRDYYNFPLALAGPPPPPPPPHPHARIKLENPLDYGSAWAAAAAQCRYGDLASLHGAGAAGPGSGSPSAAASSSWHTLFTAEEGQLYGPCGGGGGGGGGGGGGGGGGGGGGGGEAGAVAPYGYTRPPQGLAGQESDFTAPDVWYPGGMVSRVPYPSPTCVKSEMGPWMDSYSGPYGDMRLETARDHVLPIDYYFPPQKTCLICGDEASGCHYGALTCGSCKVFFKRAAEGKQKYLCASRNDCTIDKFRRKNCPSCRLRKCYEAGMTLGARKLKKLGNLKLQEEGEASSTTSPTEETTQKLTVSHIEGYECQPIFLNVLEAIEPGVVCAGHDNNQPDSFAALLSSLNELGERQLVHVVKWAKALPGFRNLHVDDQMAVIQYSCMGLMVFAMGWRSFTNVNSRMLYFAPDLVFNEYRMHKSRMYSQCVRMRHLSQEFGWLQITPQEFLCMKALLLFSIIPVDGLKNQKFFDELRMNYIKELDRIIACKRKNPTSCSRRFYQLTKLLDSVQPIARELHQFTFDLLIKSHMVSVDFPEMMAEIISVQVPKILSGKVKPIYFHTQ
Nature of the experiment: Antagonist activity at androgen receptor W741C mutant expressed in human PC3 cells assessed as reduction in DHT-induced receptor transactivation at 0.1 to 1 uM by luciferase reporter gene assay. To be noted: PC-3. The procedure, abridged: as §1

Experiment [4] has as its system PC-3. In words: Cytotoxicity against human PC3 cells incubated for 72 hrs by MTT assay. To be noted: PC-3, 72 h. An outline of the steps: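 MTT assay run across a panel of prostate cancer cell lines.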
A general note: Formazan colour is commonly taken as a measure of viable cells.

Experiment [5] has as its target T2, Glucocorticoid receptor (Homo sapiens) (UniProt P04150).
T2 sequence (whole entry): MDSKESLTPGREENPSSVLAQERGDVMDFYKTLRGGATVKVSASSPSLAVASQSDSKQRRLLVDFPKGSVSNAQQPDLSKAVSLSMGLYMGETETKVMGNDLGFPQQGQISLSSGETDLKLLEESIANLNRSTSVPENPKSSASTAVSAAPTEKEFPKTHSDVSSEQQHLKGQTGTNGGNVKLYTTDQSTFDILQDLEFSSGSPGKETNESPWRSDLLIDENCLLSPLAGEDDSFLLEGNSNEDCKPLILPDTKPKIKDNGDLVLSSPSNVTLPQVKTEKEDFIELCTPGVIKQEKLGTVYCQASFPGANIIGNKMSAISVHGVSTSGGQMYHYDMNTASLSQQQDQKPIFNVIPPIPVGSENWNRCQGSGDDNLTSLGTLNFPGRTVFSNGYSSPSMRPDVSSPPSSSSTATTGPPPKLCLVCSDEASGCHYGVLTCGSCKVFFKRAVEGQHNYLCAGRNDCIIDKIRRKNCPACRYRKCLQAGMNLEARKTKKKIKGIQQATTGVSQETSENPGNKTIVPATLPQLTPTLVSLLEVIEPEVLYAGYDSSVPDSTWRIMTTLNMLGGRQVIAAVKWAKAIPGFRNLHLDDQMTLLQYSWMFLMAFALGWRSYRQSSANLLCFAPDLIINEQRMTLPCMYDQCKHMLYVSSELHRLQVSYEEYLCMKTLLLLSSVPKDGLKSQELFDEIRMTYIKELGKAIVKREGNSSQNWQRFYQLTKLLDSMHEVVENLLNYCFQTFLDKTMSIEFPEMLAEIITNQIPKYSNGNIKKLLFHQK
Nature of the experiment: Agonist activity at glucocorticoid receptor expressed in human PC3 cells assessed as stimulation of receptor transactivation at 1 uM by luciferase reporter gene assay. The following applies: PC-3. An outline of the steps: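 PC-3 cells express GR endogenously and were transfected only with the MMTV-luc reporter. Compound tested at 1 μM, alone or against transactivation induced by 10 nM dexamethasone. Read-out was luciferase reporter activity.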

Broadly, the IC50 is the concentration that gives 50% inhibition. The low end stands for inhibition by little substance, the high end for a need for much substance.

As to `Cc1coc2c1C(=O)C(=O)c1c-2ccc2c1CCCC2(C)C` [TANSHINONE IIA], the result (in the experiment on PC-3 [1]; in the experiment on PC-3 [2]; in experiment [5]) was inactive. Also, the outcome in experiment [3] was Active. Besides, the IC50 in the experiment on PC-3 [4] stood at 3.3 µM.
